Measurements: ChEMBL document CHEMBL3227924, “Pharmacologically active sulfoximides: 5-hexyl-7-)S-methylsulfonimidoly) xanthone-2-carboxylic acid, a potent antiallergic agent” (1979)
Calls of active or inactive are those of the source. The rule behind the calls is not given here.

Experiments:
Format in all cases: functional
Rattus norvegicus [1] = experiment: Antiallergic activity in po dosed ovalbumin-sensitized CFHB rat assessed as inhibition of passive cutaneous anaphylaxis after 30 mins by Evans blue staining
Rattus norvegicus [2] = experiment: Antiallergic activity in iv dosed ovalbumin-sensitized CFHB rat assessed as inhibition of passive cutaneous anaphylaxis after 30 mins by Evans blue staining; settings: 0.5 h
Outline: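 Rats passively sensitized with 0.1 mL of 1:25 donor anti-ovalbumen serum (IgE plus IgG) at four dorsal sites, then challenged iv 72 h later with ovalbumen 1 mg plus 1% Evans blue (0.5 mL). Compound in Tris buffer/saline given iv 30 s before challenge at ≥3 doses, ≥7 rats per group. Blue spots scored 0–4 at 30 min. ED50 read from the dose–response curve of % inhibition versus controls.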

Rattus norvegicus [3] = experiment: Antiallergic activity in ovalbumin-sensitized CFHB rat assessed as inhibition of passive cutaneous anaphylaxis at 10 mg/kg, iv after 30 mins by Evans blue staining
Outline: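 Sensitized with diluted (1:25) donor serum at four back sites. Challenge came 72 h later, iv, with ovalbumen 1 mg and 1% Evans blue 0.5 mL. Compound dissolved in Tris buffer, diluted in saline, and injected iv 30 s pre-challenge. Groups had at least seven rats, with matched controls. Skin spots were scored 0–4 for severity and area after 30 min. % inhibition came from the test versus control score difference.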

Work on `CCCCCCc1cc(S(C)(=N)=O)cc2c(=O)c3cc(C(=O)O)ccc3oc12` (stereo not drawn) [SUDEXANOX] yielded an ED50 (Rattus norvegicus [1]; 0.5 h) of 0.19 mg/kg and an ED50 (Rattus norvegicus [2]) of 0.005 mg/kg.

For `CCOC(=O)C1=CN=S(=O)(c2ccc3oc4ccc(C(=O)O)cc4c(=O)c3c2)C=C1O` (stereo not drawn), the inhibition (Rattus norvegicus [3]) was “inactive”.

With `CC(=O)N=S(C)(=O)c1ccc2oc3ccc(C(=O)O)cc3c(=O)c2c1` (stereo not drawn) the ED50 (Rattus norvegicus [2]) was 0.065 mg/kg.

With `CCCCCOc1cc(S(C)(=N)=O)cc2c(=O)c3cc(C(=O)O)ccc3oc12` (stereo not drawn) the ED50 (Rattus norvegicus [1]; 0.5 h) was 1.62 mg/kg and the ED50 (Rattus norvegicus [2]) was 0.005 mg/kg.

Work on `CS(=O)(=NC(N)=O)c1ccc2oc3ccc(C(=O)O)cc3c(=O)c2c1` (stereo not drawn) yielded an ED50 (Rattus norvegicus [1]; 0.5 h) of 8.6 mg/kg and an ED50 (Rattus norvegicus [2]) of 0.11 mg/kg.

For `O=C([O-])c1cc(=O)c2c(OCC(O)COc3cccc4oc(C(=O)[O-])cc(=O)c34)cccc2o1.[Na+].[Na+]` [CROMOLYN SODIUM], the ED50 (Rattus norvegicus [1]) was “inactive” and the ED50 (Rattus norvegicus [2]) was 1.21 mg/kg.

In the case of `CS(=O)(=NC(=O)c1ccccc1)c1ccc2oc3ccc(C(=O)O)cc3c(=O)c2c1` (stereo not drawn), the ED50 (Rattus norvegicus [2]) is reported as 0.68 mg/kg.

For `CS(=N)(=O)c1ccc2oc3ccccc3c(=O)c2c1` (stereo not drawn), the inhibition (Rattus norvegicus [3]) was “inactive”.

`CCCCCCc1cc(S(C)(=O)=NC(N)=O)cc2c(=O)c3cc(C(=O)O)ccc3oc12` (stereo not drawn) gave an ED50 (Rattus norvegicus [2]) of 0.009 mg/kg.

`Cc1ccc(S(=O)(=O)N=S(C)(=O)c2ccc3oc4ccc(C(=O)O)cc4c(=O)c3c2)cc1` (stereo not drawn) showed an ED50 (Rattus norvegicus [2]) of 3.93 mg/kg.

`Cc1ccc(S(=O)(=O)/N=S(\C)c2ccc3oc4ccc(C(=O)O)cc4c(=O)c3c2)cc1` (stereo not drawn) was tested, and the ED50 (Rattus norvegicus [2]) was 0.43 mg/kg.

`CS(=N)(=O)c1ccc2oc3ccc(C(=O)O)cc3c(=O)c2c1` (stereo not drawn) was tested, and the ED50 (Rattus norvegicus [1]; 0.5 h) was 2.72 mg/kg and the ED50 (Rattus norvegicus [2]) was 0.033 mg/kg.

`CCOC(=O)N=S(C)(=O)c1ccc2oc3ccc(C(=O)O)cc3c(=O)c2c1` (stereo not drawn) showed an inhibition in vivo at 10 mg/kg (Rattus norvegicus [3]; 0.5 h) of 89%.
